Activity calls are given as the source filed them. No cut-off for these calls is given here.
Key:
DU-145 = assay: Cytotoxicity against human DU145 cells by SRB assay; format: functional
How it was run: (§1)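 SRB growth assay; GI50 taken as molar concentration giving 50% tumor cell growth inhibition. Paclitaxel run as positive control. KBvin is a P-gp-expressing epidermoid carcinoma of the nasopharynx line.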

[1] = Cytotoxicity against human KBVIN cells by SRB assay; format: functional; how it was run: as §1
A549 = assay: Cytotoxicity against human A549 cells by SRB assay; format: functional; how it was run: as §1
KB = assay: Cytotoxicity against human KB cells by SRB assay; format: functional; how it was run: as §1
[2] = (§2) Inhibition of LPS-induced NF-kappaB activation in mouse RAW264.7 cells treated 30 mins before LPS challenge measured after 6 hrs by luciferase reporter gene assay; format: cell-based
How it was run: (§3)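 RAW264.7 cells stably carrying an NF-κB-driven firefly luciferase reporter, seeded at 10^4 cells/well and attached overnight. Pretreated 30 min with compound, then stimulated with LPS 1 μg/mL for 6 h; cells lysed and luciferase activity measured. Compounds screened at 10 μM; those above 98% inhibition were tested at serial concentrations for IC50, alongside BAY 11-7082 as positive control.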

RAW264.7 [3] = assay: as §2; format: cell-based; how it was run: as §3
RAW264.7 [4] = assay: Inhibition of LPS-induced NF-kappaB activation in mouse RAW264.7 cells at 10 uM treated 30 mins before LPS challenge measured after 6 hrs by luciferase reporter gene assay; format: cell-based; how it was run: as §3
[5] = target: Transcription factor p65 (Mus musculus) (UniProt Q04207); assay: Inhibition of LPS-induced NF-kappaB p65 translocation into nucleus in mouse RAW264.7 cells treated 30 mins before LPS challenge measured after 15 mins by Western blot analysis; format: cell-based
How it was run: (§4)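 RAW264.7 cells in dishes, attached overnight, pretreated 30 min with compound (test compound at 2.5, 5, 10 μM; reference inhibitor at 20 μM), then given LPS 1 μg/mL for 15 min. Total protein in RIPA buffer with protease/phosphatase inhibitors, used for IκB-α; nuclear extract used for p65. Western blot: SDS-PAGE, PVDF, primary antibody overnight at 4 °C, peroxidase secondary 1 h at room temperature, chemiluminescence.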

RAW264.7 [6] = assay: Antinflammatory activity in mouse RAW264.7 cells assessed as inhibition of LPS-induced nitric oxide production at 2.5 uM treated 30 mins before LPS challenge measured after 18 hrs by Griess assay; format: functional, cell-based
How it was run: (§5)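 RAW264.7 cells seeded in dishes, attached overnight, pretreated 30 min with compound (test compound at 0.6, 1.25 and 2.5 μM; reference inhibitor at 20 μM), then stimulated with LPS 1 μg/mL for 18 h. Medium collected and centrifuged; supernatant nitrite reacted with Griess reagents I and II, absorbance read at 540 nm as measure of NO.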

RAW264.7 [7] = assay: Inhibition of NF-kappaB-mediated IkappaBalpha degradation in LPS-induced mouse RAW264.7 cells treated 30 mins before LPS challenge measured after 15 mins by Western blot analysis; format: cell-based; how it was run: as §4
RAW264.7 [8] = assay: Inhibition of LPS-induced NF-kappaB activation in mouse RAW264.7 cells at 20 uM treated 30 mins before LPS challenge measured after 6 hrs by luciferase reporter gene assay; format: cell-based
RAW264.7 [9] = assay: Antinflammatory activity in mouse RAW264.7 cells assessed as inhibition of LPS-induced nitric oxide production at 20 uM treated 30 mins before LPS challenge measured after 18 hrs by Griess assay; format: functional, cell-based; how it was run: as §5

Chain of Transcription factor p65 (Mus musculus) (Q04207 whole entry): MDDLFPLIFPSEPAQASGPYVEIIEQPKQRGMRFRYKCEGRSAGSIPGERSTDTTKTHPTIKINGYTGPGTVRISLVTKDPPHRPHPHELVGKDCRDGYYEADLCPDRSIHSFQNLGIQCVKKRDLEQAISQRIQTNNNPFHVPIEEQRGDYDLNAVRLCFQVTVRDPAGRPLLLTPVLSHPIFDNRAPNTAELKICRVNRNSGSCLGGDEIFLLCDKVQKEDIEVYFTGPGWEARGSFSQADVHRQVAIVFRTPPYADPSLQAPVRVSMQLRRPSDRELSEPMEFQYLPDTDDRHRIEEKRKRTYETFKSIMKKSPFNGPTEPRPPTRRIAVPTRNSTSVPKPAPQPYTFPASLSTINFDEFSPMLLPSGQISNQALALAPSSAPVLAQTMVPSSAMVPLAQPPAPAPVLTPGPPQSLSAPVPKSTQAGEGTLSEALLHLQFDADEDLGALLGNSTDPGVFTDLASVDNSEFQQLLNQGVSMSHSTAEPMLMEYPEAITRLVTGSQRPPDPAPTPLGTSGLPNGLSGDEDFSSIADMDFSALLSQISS

Compound | GI50 (DU-145) | GI50 [1] | GI50 (A549) | GI50 (KB) | IC50 [2] | also measured
CCOC(=O)/C(C#N)=C/c1ccccc1-c1c(C(=O)OC)cc(OC)c(OC)c1OC | > 40 µM | > 40 µM | > 40 µM | > 40 µM | – | –
CCOC(=O)/C(C#N)=C/c1ccccc1-c1c(/C=C(\C#N)C(=O)OCC)cc(OC)c(OC)c1OC | 8.08 µM | 8.45 µM | 7.02 µM | 6.53 µM | 3.02 µM | –
CCOC(=O)/C(C#N)=C/c1cc(OC)c(OC)cc1-c1c(/C=C(\C#N)C(=O)OCC)cc(OC)c(OC)c1OC | 13.1 µM | 15.1 µM | 13.8 µM | > 36 µM | 3.75 µM | –
COc1cc2cc3c(=O)[nH]c(=O)c-3cc3cc4c(cc3c2c(OC)c1OC)OCO4 | 1.43 µM | 1.45 µM | 1.38 µM | 1.47 µM | 0.52 µM | inhibition (RAW264.7 [3]): Dose-dependent effect; inhibition (RAW264.7 [4]): Active; inhibition [5]: Dose-dependent effect; inhibition (RAW264.7 [6]): Active; inhibition (RAW264.7 [7]): Dose-dependent effect
CCOC(=O)/C(C#N)=C/c1cc2c(cc1-c1c(/C=C(\C#N)C(=O)OCC)cc(OC)c(OC)c1OC)OCO2 | > 22 µM | > 22 µM | > 22 µM | > 22 µM | – | –
COc1cc(/C=C/[N+](=O)[O-])c(-c2ccccc2/C=C/[N+](=O)[O-])c(OC)c1OC | 2.09 µM | 4.6 µM | 3.07 µM | 2.58 µM | 1.78 µM | –
COc1cc(/C=C(\C)[N+](=O)[O-])c(-c2c(/C=C(\C)[N+](=O)[O-])cc(OC)c(OC)c2OC)cc1OC | 6.75 µM | 7.22 µM | 5.23 µM | 13.5 µM | 2.16 µM | –
COc1cc2c(c(OC)c1OC)-c1cc3c(cc1/C=C(C(=O)O)\C(C(=O)O)=C/2)OCO3 | > 20 µM | > 20 µM | > 20 µM | > 20 µM | – | –
COc1cc(/C=C(\C)[N+](=O)[O-])c(-c2cc3c(cc2/C=C(\C)[N+](=O)[O-])OCO3)c(OC)c1OC | 1.51 µM | 1.27 µM | 0.87 µM | 0.72 µM | 0.9 µM | –
COC(=O)c1cc(OC)c(OC)c(OC)c1-c1ccccc1C=C(C#N)C#N | 21.9 µM | 20.6 µM | 42 µM | 36.2 µM | – | –
COc1cc(C=C(C#N)C#N)c(-c2ccccc2C=C(C#N)C#N)c(OC)c1OC | > 40 µM | > 40 µM | > 40 µM | > 40 µM | – | –
COc1cc(/C=C(\C)[N+](=O)[O-])c(-c2ccccc2/C=C(\C)[N+](=O)[O-])c2c1OCO2 | 19.8 µM | 18.7 µM | 13.9 µM | 18 µM | 0.81 µM | –
COc1cc(C=C(C#N)C#N)c(-c2c(C=C(C#N)C#N)cc(OC)c(OC)c2OC)cc1OC | 10.1 µM | 15.9 µM | 18 µM | 23.2 µM | 4.16 µM | –
CC(=O)O[C@H]1C(=O)[C@@]2(C)[C@H]([C@H](OC(=O)c3ccccc3)[C@]3(O)C[C@H](OC(=O)[C@H](O)[C@@H](NC(=O)c4ccccc4)c4ccccc4)C(C)=C1C3(C)C)[C@]1(OC(C)=O)CO[C@@H]1C[C@@H]2O [PACLITAXEL] | 0.006 µM | 1.8 µM | 0.0076 µM | 0.008 µM | – | –
COC(=O)C1=C/c2cc(OC)c(OC)cc2-c2c(cc(OC)c(OC)c2OC)/C=C\1C(=O)OC | – | > 20 µM | > 20 µM | > 20 µM | – | inhibition (DU-145): inactive
COc1cc(/C=C/[N+](=O)[O-])c(-c2cc3c(cc2/C=C/[N+](=O)[O-])OCO3)c(OC)c1OC | 9.09 µM | 8.6 µM | 8.95 µM | 5.49 µM | 1.72 µM | –
COc1cc2cc3c(=O)[nH]c(=O)c-3cc3ccccc3c2c(OC)c1OC | 2.34 µM | 2.07 µM | 2.31 µM | 2.67 µM | 1.02 µM | –
COc1cc(/C=C(/C)[N+](=O)[O-])c(-c2ccccc2/C=C(/C)[N+](=O)[O-])c(OC)c1OC | – | – | – | – | 0.75 µM | –
COC(=O)c1cc(OC)c(OC)c(OC)c1-c1ccccc1/C=C(\C)[N+](=O)[O-] | 6.56 µM | 6.17 µM | 6.2 µM | 6.95 µM | 1.61 µM | –
COc1cc2cc3c(=O)[nH]c(=O)c-3cc3cc(OC)c(OC)c(OC)c3c2cc1OC | 11.3 µM | 10.8 µM | 10.1 µM | 10.1 µM | 0.52 µM | –
COC(=O)C1=C/c2cc3c(cc2-c2c(cc(OC)c(OC)c2OC)/C=C\1C(=O)OC)OCO3 | – | 15.4 µM | 14.5 µM | 14 µM | – | –
COc1cc(C=C(C#N)C#N)c(-c2cc3c(cc2C=C(C#N)C#N)OCO3)c(OC)c1OC | 19.7 µM | > 40 µM | > 40 µM | > 40 µM | – | –
Cc1ccc(S(=O)(=O)/C=C/C#N)cc1 | – | – | – | – | 1.72 µM | inhibition (RAW264.7 [8]): Active; inhibition (RAW264.7 [9]): Active
COc1c2c(cc(/C=C(\C)[N+](=O)[O-])c1-c1ccccc1/C=C(\C)[N+](=O)[O-])OCO2 | 5.02 µM | 12.3 µM | 4.02 µM | 13.1 µM | 1.61 µM | –

Source: ChEMBL document CHEMBL3098077, “Discovery of novel antitumor dibenzocyclooctatetraene derivatives and related biphenyls as potent inhibitors of NF-κB signaling pathway” (Bioorg Med Chem, 2014)
